Screening data as filed in PubChem BioAssay.
PMI activator: increases human mannose-6-phosphate isomerase activity; purified human PMI, coupled resazurin fluorescence, 20 min; active compounds read high; 1 = vehicle control, 0 substrate-free wells; activation factor at 20 µM; P34949; AID 1214; hit rate 0.005% among 190,000;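 active = activation factor of 2 or more at 20 µM, relative to plate controls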
Target sequence (P34949 whole entry, looked up): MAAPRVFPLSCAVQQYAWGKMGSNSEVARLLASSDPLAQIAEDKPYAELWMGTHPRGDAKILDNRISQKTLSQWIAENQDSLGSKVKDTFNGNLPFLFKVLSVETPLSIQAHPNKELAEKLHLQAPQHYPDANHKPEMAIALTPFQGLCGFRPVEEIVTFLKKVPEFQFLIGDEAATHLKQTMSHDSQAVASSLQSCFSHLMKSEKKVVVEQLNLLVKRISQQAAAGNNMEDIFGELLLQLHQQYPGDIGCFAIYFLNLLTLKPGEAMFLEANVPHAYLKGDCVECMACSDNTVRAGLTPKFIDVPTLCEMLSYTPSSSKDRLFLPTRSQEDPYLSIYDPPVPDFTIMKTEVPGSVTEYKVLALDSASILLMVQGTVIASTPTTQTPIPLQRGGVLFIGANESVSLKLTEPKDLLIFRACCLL
PMI act satM6P: activators of human phosphomannose isomerase at near-saturating mannose 6-phosphate; hit rate 0.34% among 190,000; AID 1216; P34949; coupled PMI enzyme assay, resazurin fluorescence, 20 min; active compounds read high; 1 = untreated enzyme, 0 = substrate-free blank; activation factor at 20 µM;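 active = activation factor of 2 or more at 20 µM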
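Material: human phosphomannose isomerase with PGI, G6PDH, diaphorase coupling enzymes; amount: PMI at 15 ng/mL final; also added: Mannose-6-phosphate 1.0 mM (near-saturating) plus 0.22 mM NADP+; incubation: enzyme reaction with compound 20 min at room temperature; signal: resorufin fluorescence (Ex 544/Em 590 nm) from resazurin via diaphorase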
PTEN del growth: PTEN-deleted cell growth suppression; HCT116 PTEN-null viability, CellTiter-Glo, 60 h; active compounds read low; viability, % at 10 µM; hit rate 1.2% among 140,000;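 active = viability at or below a set limit, 4 SD under the median of all tested compounds, cut at about 3.7% in these data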;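 also: PTEN knockout HCT116 line with beta catenin targeted HCT116 as companion control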
Lmaj promast: inhibitors of Leishmania major promastigote growth. Leishmania major promastigotes, resazurin fluorescence viability. inhibition, % at 10 µM. hit rate 9% among 200,000; in the data active = inhibition above about 50%;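 also: promastigotes grown with compound for 44 hours at 28 °C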
HCT116 bCat-KO: beta-catenin-lacking colon tumor cell growth suppression | HCT116 beta-catenin knockout viability, CellTiter-Glo, 60 h; active compounds read low | viability, % at 10 µM | hit rate 1.5% among 140,000;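 active = viability at or under a set limit, the compound median less 4 SD, cut at about 6% in these data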;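 also: 0% = Hyamine 1622 control at 20 µM and 100% = untreated cell control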
* marks the source's active call; other numbers are inactive results. Only some compounds are listed: those with a hit (about 9.6% of all), similar ones and a draw of the others.

Cc1cc(C)c(C#N)c(SCC(=O)C(C)(C)C)n1 was read as PMI activator 1, PMI act satM6P 1, PTEN del growth 75, Lmaj promast 77* and HCT116 bCat-KO 78.
O=C(CNC(=O)C1COc2ccccc2O1)N/N=C/c1ccc(O)cc1O (stereo unspecified) was read as PMI activator 1.1, PMI act satM6P 1.3, PTEN del growth 26, Lmaj promast 98* and HCT116 bCat-KO 28.
Screening O=C(Nc1nc(-c2ccccc2)cs1)C1CCCCN1S(=O)(=O)c1ccccc1 (stereo unspecified) returned PMI activator 0.9, PMI act satM6P 1, PTEN del growth 38, Lmaj promast 93* and HCT116 bCat-KO 43.
`Cc1cc(=O)n2[nH]c(-c3ccc(F)cc3)nc2n1` gave PMI activator 0.9, PMI act satM6P 0.9, PTEN del growth 93, Lmaj promast 1 and HCT116 bCat-KO 91.
COCCN(CC(=O)NCC1CCCO1)C(=O)CCC(=O)Nc1ccccn1 (stereo unspecified) was read as PMI activator 0.8, PMI act satM6P 1 and Lmaj promast -6.
Cc1cccc(/C=N\Nc2nnc(-c3ccccc3)c(=O)[nH]2)c1 was read as PMI activator 0.9, PMI act satM6P 0.9, PTEN del growth 96, Lmaj promast 68* and HCT116 bCat-KO 97.
CCCn1c(SCC(=O)c2c[nH]c3ccccc23)nnc1-c1ccncc1 was read as PMI activator 1, PMI act satM6P 1.1, PTEN del growth 90, Lmaj promast 1 and HCT116 bCat-KO 92.
C/C(=C\c1ccccc1)C(=O)NCCCn1ccnc1 was read as PMI activator 1.1, PMI act satM6P 1 and Lmaj promast 32.
For Cc1cccc(-n2nnnc2SCc2csc(-c3ccccc3)n2)c1 the results were PMI activator 1.1, PMI act satM6P 1, PTEN del growth 86, Lmaj promast 2 and HCT116 bCat-KO 79.
`Clc1ccc(Cn2c(CN3CCCC3)nc3ccccc32)cc1` gave PMI activator 1.3, PMI act satM6P 1.2, PTEN del growth 71, Lmaj promast 100* and HCT116 bCat-KO 77.
For O=C(CCCn1c(=S)[nH]c2cc3c(cc2c1=O)OCO3)N1CCN(c2ccccc2)CC1 the results were PMI activator 1, PMI act satM6P 1, PTEN del growth 74, Lmaj promast -1 and HCT116 bCat-KO 70.
`O=C(Nc1ccccc1C(=O)OCC(=O)c1c[nH]c2ccccc12)c1ccco1` gave PMI activator 0.8, PMI act satM6P 1, PTEN del growth 62, Lmaj promast 12 and HCT116 bCat-KO 72.
`O=C(Nc1cccc(Cl)c1)N1CCCC1` gave PMI activator 0.9, PMI act satM6P 0.9, PTEN del growth 95, Lmaj promast 100* and HCT116 bCat-KO 99.
Screening COc1ccccc1N1CCN(C(CNC(=O)C2CCCCC2)c2cccnc2)CC1 (stereo unspecified) returned PMI activator 0.9, PMI act satM6P 0.9, PTEN del growth 86, Lmaj promast 51* and HCT116 bCat-KO 84.
COc1cc(OC)cc(C(=O)NCC(=O)OCC(=O)N2CC(C)CC(C)C2)c1 (stereo unspecified) was read as PMI activator 1.1, PMI act satM6P 1 and Lmaj promast -9.
Screening CC1CCCCC1NC(=S)NC(=O)c1sc2ccccc2c1Cl (stereo unspecified) returned PMI activator 0.9, PMI act satM6P 0.8 and Lmaj promast 2.
COCC(C)n1c(C)cc(C(=O)COC(=O)c2ccc(N3CCCC3=O)cc2)c1C (stereo unspecified) was read as PMI activator 0.9, PMI act satM6P 0.9, PTEN del growth 98, Lmaj promast 69* and HCT116 bCat-KO 76.
CCOc1ccc(NC(=S)NCCCn2ccnc2)cc1 was read as PMI activator 0.9, PMI act satM6P 1, PTEN del growth 90, Lmaj promast 83* and HCT116 bCat-KO 89.
Screening Cc1nc2cc(NC(=O)Nc3cccc4ccccc34)ccc2n1C returned PMI activator 0.9, PMI act satM6P 0.8 and Lmaj promast -6.
`Cn1c(=O)n(C)c2cc(NC(=O)CSc3nnc(-c4ccccc4O)n3-c3ccccc3)ccc21` gave PMI activator 1, PMI act satM6P 1.1, PTEN del growth 63, Lmaj promast 60* and HCT116 bCat-KO 60.
Screening COc1ccc(NC(=S)N(CCN(C)C)C(C)c2ccco2)cc1 (stereo unspecified) returned PMI activator 0.8, PMI act satM6P 0.9, PTEN del growth 105, Lmaj promast 51* and HCT116 bCat-KO 89.
`CCOc1ccc(N(CC(=O)Nc2ccccc2C(=O)N2CCOCC2)S(=O)(=O)c2ccc(F)cc2)cc1` gave PMI activator 1, PMI act satM6P 1, PTEN del growth 81, Lmaj promast 2 and HCT116 bCat-KO 93.
